Results from ChEMBL document CHEMBL1165943, “Design and synthesis of new anticancer pyrimidines with multiple-kinase inhibitory effect” (Bioorg Med Chem, 2010).

What was measured:
Type in all cases: functional
[1] = system: MOLT-4; experiment: Cytotoxicity against human MOLT4 cells assessed as cell growth at 10 uM; settings: Homo sapiens, MOLT-4; read-out: Activity
Procedure, shortened: (§1)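 Single-dose screen at 10 μM across the 60-cell-line panel. Cells grown in RPMI 1640 with 5% FBS and 2 mM L-glutamine, seeded at 5,000–40,000 cells/well according to doubling time, and treated 24 h later. Exposure lasted 48 h at 37 °C, 5% CO₂. Adherent cells were fixed with cold TCA, suspension cells were fixed settled, and both were stained with SRB and read at 515 nm. Growth % was recorded, with inhibition % = 100 − growth %.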

[2] = system: KM12; experiment: Cytotoxicity against human KM12 cells assessed as cell growth at 10 uM; settings: Homo sapiens, KM12; read-out: Activity; procedure, shortened: as §1
[3] = system: UACC-62; experiment: Cytotoxicity against human UACC62 cells assessed as cell growth at 10 uM; settings: Homo sapiens, UACC-62; read-out: Activity; procedure, shortened: as §1
[4] = system: NCI/ADR-RES; experiment: Cytotoxicity against human NCI/ADR-RES cells assessed as cell growth at 10 uM; settings: Homo sapiens, NCI/ADR-RES; read-out: Activity; procedure, shortened: as §1
[5] = system: IGROV-1; experiment: Cytotoxicity against human IGROV1 cells assessed as cell growth at 10 uM; settings: Homo sapiens, IGROV-1; read-out: Activity; procedure, shortened: as §1
[6] = system: OVCAR-3; experiment: Cytotoxicity against human OVCAR-3 cells assessed as cell growth at 10 uM; settings: Homo sapiens, OVCAR-3; read-out: Activity; procedure, shortened: as §1
[7] = system: SK-MEL-2; experiment: Cytotoxicity against human SK-MEL-2 cells assessed as cell growth at 10 uM; settings: Homo sapiens, SK-MEL-2; read-out: Activity; procedure, shortened: as §1
[8] = system: U-251; experiment: Cytotoxicity against human U251 cells assessed as cell growth at 10 uM; settings: Homo sapiens, U-251; read-out: Activity; procedure, shortened: as §1
[9] = system: DU-145; experiment: Cytotoxicity against human DU145 cells assessed as cell growth at 10 uM; settings: Homo sapiens, DU-145; read-out: Activity
Procedure, shortened: (§2)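 Single-concentration screen at 10 μM across the 60-cell-line panel (nine tissue types); growth percentage recorded per cell line, with inhibition taken as 100 minus growth percentage.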

[10] = system: HCT-116; experiment: Cytotoxicity against human HCT116 cells assessed as cell growth at 10 uM; settings: Homo sapiens, HCT-116; read-out: Activity; procedure, shortened: as §2
[11] = system: SR; experiment: Cytotoxicity against human SR cells assessed as cell growth at 10 uM; settings: Homo sapiens, SR; read-out: Activity; procedure, shortened: as §1
[12] = system: HT-29; experiment: Cytotoxicity against human HT-29 cells assessed as cell growth at 10 uM; settings: Homo sapiens, HT-29; read-out: Activity; procedure, shortened: as §2
[13] = system: OVCAR-4; experiment: Cytotoxicity against human OVCAR4 cells assessed as cell growth at 10 uM; settings: Homo sapiens, OVCAR-4; read-out: Activity; procedure, shortened: as §1
[14] = system: A498; experiment: Cytotoxicity against human A498 cells assessed as cell growth at 10 uM; settings: Homo sapiens, A498; read-out: Activity; procedure, shortened: as §2
[15] = system: HOP-62; experiment: Cytotoxicity against human HOP62 cells assessed as cell growth at 10 uM; settings: Homo sapiens, HOP-62; read-out: Activity; procedure, shortened: as §2
[16] = system: T47D; experiment: Cytotoxicity against human T47D cells assessed as cell growth at 10 uM; settings: Homo sapiens, T47D; read-out: Activity; procedure, shortened: as §1
[17] = system: SF-268; experiment: Cytotoxicity against human SF268 cells assessed as cell growth at 10 uM; settings: Homo sapiens, SF-268; read-out: Activity; procedure, shortened: as §1
[18] = system: MCF7; experiment: Cytotoxicity against human MCF7 cells assessed as cell growth at 10 uM; settings: Homo sapiens, MCF7; read-out: Activity; procedure, shortened: as §1
[19] = system: OVCAR-8; experiment: Cytotoxicity against human OVCAR8 cells assessed as cell growth at 10 uM; settings: Homo sapiens, OVCAR-8; read-out: Activity; procedure, shortened: as §1
[20] = system: NCI-H522; experiment: Cytotoxicity against human NCI-H522 cells assessed as cell growth at 10 uM; settings: Homo sapiens, NCI-H522; read-out: Activity; procedure, shortened: as §1
[21] = system: CAKI-1; experiment: Cytotoxicity against human Caki1 cells assessed as cell growth at 10 uM; settings: Homo sapiens, CAKI-1; read-out: Activity; procedure, shortened: as §2
[22] = system: SF-539; experiment: Cytotoxicity against human SF539 cells assessed as cell growth at 10 uM; settings: Homo sapiens, SF-539; read-out: Activity; procedure, shortened: as §1
[23] = system: UO-31; experiment: Cytotoxicity against human UO31 cells assessed as cell growth at 10 uM; settings: Homo sapiens, UO-31; read-out: Activity; procedure, shortened: as §1
[24] = system: 786-0; experiment: Cytotoxicity against human 786-0 cells assessed as cell growth at 10 uM; settings: Homo sapiens, 786-0; read-out: Activity; procedure, shortened: as §2
[25] = system: SNB-75; experiment: Cytotoxicity against human SNB75 cells assessed as cell growth at 10 uM; settings: Homo sapiens, SNB-75; read-out: Activity; procedure, shortened: as §1
[26] = system: BT-549; experiment: Cytotoxicity against human BT549 cells assessed as cell growth at 10 uM; settings: Homo sapiens, BT-549; read-out: Activity; procedure, shortened: as §2
[27] = system: HL-60(TB); experiment: Cytotoxicity against human HL-60(TB) cells assessed as cell growth at 10 uM; settings: Homo sapiens, HL-60; read-out: Activity
Procedure, shortened: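 Single-concentration 10 µM screen of HL-60(TB) within the 60-line panel, grown in RPMI 1640 with 5% FBS. The drug from DMSO stock is incubated 48 h at 37 °C, settled cells are TCA-fixed and SRB-stained, and absorbance is read at 515 nm. Percent growth is reported, and inhibition % is taken as 100 minus growth %.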

[28] = system: NCI-H226; experiment: Cytotoxicity against human NCI-H226 cells assessed as cell growth at 10 uM; settings: Homo sapiens, NCI-H226; read-out: Activity; procedure, shortened: as §1
[29] = system: MDA-MB-468; experiment: Cytotoxicity against human MDA-MB-468 cells assessed as cell growth at 10 uM; settings: Homo sapiens, MDA-MB-468; read-out: Activity; procedure, shortened: as §1
[30] = system: NCI-H23; experiment: Cytotoxicity against human NCI-H23 cells assessed as cell growth at 10 uM; settings: Homo sapiens, NCI-H23; read-out: Activity; procedure, shortened: as §1
[31] = system: HCC 2998; experiment: Cytotoxicity against human HCC2998 cells assessed as cell growth at 10 uM; settings: Homo sapiens, HCC 2998; read-out: Activity; procedure, shortened: as §2
[32] = Growth inhibition of human NCI60 cells at 10 uM after 48 hrs by sulforhodamine B assay relative to control; settings: Homo sapiens, NCI60, 48 h; read-out: GI
Procedure, shortened: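 Single 10 µM dose across the 60-line panel for 48 h, with the same culture, TCA fixation and SRB 515 nm read-out. Inhibition % = 100 − growth %, given as the mean over the 60 cell lines.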

[33] = system: MDA-MB-231; experiment: Cytotoxicity against human MDA-MB-231 cells assessed as cell growth at 10 uM; settings: Homo sapiens, MDA-MB-231; read-out: Activity; procedure, shortened: as §1
[34] = system: ACHN; experiment: Cytotoxicity against human ACHN cells assessed as cell growth at 10 uM; settings: Homo sapiens, ACHN; read-out: Activity; procedure, shortened: as §2
[35] = system: LOX IMVI; experiment: Cytotoxicity against human LOXIMVI cells assessed as cell growth at 10 uM; settings: Homo sapiens, LOX IMVI; read-out: Activity; procedure, shortened: as §1
[36] = system: HCT-15; experiment: Cytotoxicity against human HCT15 cells assessed as cell growth at 10 uM; settings: Homo sapiens, HCT-15; read-out: Activity; procedure, shortened: as §2
[37] = system: K562; experiment: Cytotoxicity against human K562 cells assessed as cell growth at 10 uM; settings: Homo sapiens, K562; read-out: Activity; procedure, shortened: as §1

SMILES | growth at 10 µM [1] | growth at 10 µM [2] | growth at 10 µM [3] | growth at 10 µM [4] | growth at 10 µM [5] | growth at 10 µM [6] | growth at 10 µM [7] | growth at 10 µM [8] | growth at 10 µM [9] | growth at 10 µM [10] | growth at 10 µM [11] | growth at 10 µM [12] | growth at 10 µM [13] | growth at 10 µM [14] | growth at 10 µM [15] | growth at 10 µM [16] | growth at 10 µM [17] | growth at 10 µM [18] | growth at 10 µM [19] | growth at 10 µM [20] | further results
Cc1ccc(Nc2nc(C)cc(-c3cccnc3)n2)c(C)c1 | 91.4% | 98.7% | 82.4% | 85% | 90.4% | 105% | 107% | 92.2% | 99.5% | 95.2% | 94.4% | 96.8% | 102% | 96.1% | 111% | 87.1% | 96.4% | 90% | 94.2% | 90.6% | growth at 10 µM [21]: 88.8%; growth at 10 µM [22]: 89.7%; growth at 10 µM [23]: 86.9%; growth at 10 µM [24]: 93.2%; growth at 10 µM [25]: 85.3%; growth at 10 µM [26]: 95.9%; growth at 10 µM [27]: 98.5%; growth at 10 µM [28]: 94.8%; growth at 10 µM [29]: 72.8%; growth at 10 µM [30]: 90.9%; growth at 10 µM [31]: 101%; inhibition of growth at 10 µM [32]: 3.91%; growth at 10 µM [33]: 87.6%; growth at 10 µM [34]: 108%; growth at 10 µM [35]: 102%; growth at 10 µM [36]: 99.7%; growth at 10 µM [37]: 85.8%
Cc1cc(-c2cccnc2)nc(NC(=O)c2cccc(C(F)(F)F)c2)n1 | 96.6% | 109% | 92.3% | 91.2% | 103% | 116% | 93.5% | 97% | 101% | 105% | 106% | 98.9% | 103% | 93.9% | 106% | 95.5% | 103% | 91.5% | 96.6% | 91.9% | growth at 10 µM [21]: 83.6%; growth at 10 µM [22]: 99.3%; growth at 10 µM [23]: 86.7%; growth at 10 µM [24]: 95.2%; growth at 10 µM [25]: 93.5%; growth at 10 µM [26]: 97%; growth at 10 µM [27]: 97%; growth at 10 µM [28]: 97.5%; growth at 10 µM [29]: 96.7%; growth at 10 µM [30]: 101%; growth at 10 µM [31]: 99.3%; inhibition of growth at 10 µM [32]: 0.62%; growth at 10 µM [33]: 98.4%; growth at 10 µM [34]: 105%; growth at 10 µM [35]: 103%; growth at 10 µM [36]: 98.3%; growth at 10 µM [37]: 89%
